Data: BindingDB's records for doi:10.1021/acs.jmedchem.0c01922 (University of Toronto Mississauga, 2021)

Biological target: T1, Histone deacetylase 11 (Homo sapiens, UniProt Q96DB2)
T1 sequence (Q96DB2 whole entry): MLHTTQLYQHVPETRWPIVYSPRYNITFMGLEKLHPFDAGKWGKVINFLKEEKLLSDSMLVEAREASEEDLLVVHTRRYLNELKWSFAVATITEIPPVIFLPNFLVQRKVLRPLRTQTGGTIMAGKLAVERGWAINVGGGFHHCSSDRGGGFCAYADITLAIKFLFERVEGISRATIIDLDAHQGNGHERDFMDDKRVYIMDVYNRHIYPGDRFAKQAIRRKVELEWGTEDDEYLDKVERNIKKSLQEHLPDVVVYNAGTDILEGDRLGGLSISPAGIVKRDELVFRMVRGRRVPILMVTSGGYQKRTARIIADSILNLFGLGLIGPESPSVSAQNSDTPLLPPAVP
Assay: Inhibition of full length human HDAC11 using FAM-labeled acetylated peptide as substrate by electrophoretic mobility shift assay
How it was run: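 Full-length human HDAC isoform enzymatic assay by electrophoretic mobility shift, using a FAM-labelled acetylated peptide substrate. […] Values are the mean of duplicate experiments with 95% confidence intervals.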

IC50: > 1 µM
Structure (SMILES): O=C(NO)c1ccc(CN(Cc2cccnc2)S(=O)(=O)c2cc(F)c(F)c(F)c2F)cc1
